These results are taken from ChEMBL document CHEMBL1127482 (J Med Chem, 1994).

Where a SMILES comes first, the peptide text is derived from it. Bridges are numbered along the chain shown (N, C = ends). A value given as a limit tells only on which side of the number the result lay.

The species named for one assay is Homo sapiens. The assay is described as follows: Inhibition of 10 uM ADP induced platelet aggregation in human platelet rich citreated plasma (PRP). Type of assay: functional. A digest of the protocol:
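Aggregation is read as the increase in light transmission in an aggregometer, with platelets used within 3 h of collection. IC50 comes from regression of dose-response curves for inhibition of maximal aggregation, adjusted against a standard run in each experiment.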

A further assay deals with Integrin alpha-5/beta-1 (Homo sapiens, UniProt P05556+P08648). The assay is described as follows: Binding affinity against integrin alpha5-beta1 in enzyme linked immunosorbent assay (ELISA). Type of assay: protein-complex assay. For orientation: In an ELISA, binding on a coated surface is turned into a signal by an enzyme label.
In assay [1] the target is Integrin alpha-IIb/beta-3 (Homo sapiens, UniProt P05106+P08514). The assay is described as follows: Binding affinity against integrin alpha 2b-beta 3 in enzyme linked immunosorbent assay (ELISA). Type of assay: protein-complex assay. A digest of the protocol:
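Purified human platelet αIIbβ3 (from outdated platelets, octyl glucoside extract) in TBS with 20 mM octyl glucoside, 2 mM MgCl2 and 2 mM CaCl2 binds to plate-coated human fibrinogen (10 µg/mL in TBS) with 10-fold serial peptide dilutions for 3 h at room temperature. Bound receptor is detected with rabbit anti-αIIbβ3, then HRP anti-rabbit IgG, with o-phenylenediamine/H2O2 at pH 5.0. IC50 is reported.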

A further assay deals with Integrin alpha-V/beta-5 (Homo sapiens, UniProt P06756+P18084). The assay is described as follows: Binding affinity against integrin alpha V-beta5 in enzyme linked immunosorbent assay (ELISA). Type of assay: protein-complex assay. A digest of the protocol: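 It is added to wells coated with human vitronectin in 0.1 M carbonate, pH 9.6, with 10-fold serial peptide dilutions for 3 h at room temperature. Detection uses rabbit anti-VnR, HRP anti-rabbit IgG and o-phenylenediamine/H2O2.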
Integrin alpha-V/beta-5, sequence (P06756 31-889 limits assumed): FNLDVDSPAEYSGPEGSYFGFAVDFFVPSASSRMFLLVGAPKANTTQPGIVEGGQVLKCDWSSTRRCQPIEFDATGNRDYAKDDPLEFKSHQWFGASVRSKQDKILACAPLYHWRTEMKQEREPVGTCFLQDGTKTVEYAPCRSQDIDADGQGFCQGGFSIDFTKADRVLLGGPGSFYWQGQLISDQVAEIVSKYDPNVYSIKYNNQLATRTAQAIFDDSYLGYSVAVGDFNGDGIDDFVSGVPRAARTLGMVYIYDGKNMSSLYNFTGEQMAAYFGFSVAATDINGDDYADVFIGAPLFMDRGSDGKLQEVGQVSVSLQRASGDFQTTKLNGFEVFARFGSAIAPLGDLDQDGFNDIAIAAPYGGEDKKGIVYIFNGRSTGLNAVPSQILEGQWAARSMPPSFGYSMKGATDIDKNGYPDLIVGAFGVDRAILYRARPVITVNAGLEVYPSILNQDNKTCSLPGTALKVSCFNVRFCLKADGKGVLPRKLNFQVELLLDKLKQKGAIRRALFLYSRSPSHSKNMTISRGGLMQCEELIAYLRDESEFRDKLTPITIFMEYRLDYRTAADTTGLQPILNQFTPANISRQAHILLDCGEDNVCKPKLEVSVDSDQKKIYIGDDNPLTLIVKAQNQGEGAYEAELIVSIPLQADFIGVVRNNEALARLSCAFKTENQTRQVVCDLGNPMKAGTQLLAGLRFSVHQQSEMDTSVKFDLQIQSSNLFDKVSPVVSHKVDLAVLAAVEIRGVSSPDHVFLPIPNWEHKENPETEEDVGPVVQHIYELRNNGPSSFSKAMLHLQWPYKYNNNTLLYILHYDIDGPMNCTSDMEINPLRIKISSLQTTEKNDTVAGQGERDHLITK
Integrin alpha-V/beta-5, sequence (P06756 891-1048 limits assumed): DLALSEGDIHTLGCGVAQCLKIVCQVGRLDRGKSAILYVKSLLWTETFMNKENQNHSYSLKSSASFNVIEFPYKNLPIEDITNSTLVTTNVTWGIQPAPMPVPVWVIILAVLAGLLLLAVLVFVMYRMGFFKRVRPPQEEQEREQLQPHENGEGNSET
Integrin alpha-V/beta-5, sequence (P18084 24-799 limits assumed): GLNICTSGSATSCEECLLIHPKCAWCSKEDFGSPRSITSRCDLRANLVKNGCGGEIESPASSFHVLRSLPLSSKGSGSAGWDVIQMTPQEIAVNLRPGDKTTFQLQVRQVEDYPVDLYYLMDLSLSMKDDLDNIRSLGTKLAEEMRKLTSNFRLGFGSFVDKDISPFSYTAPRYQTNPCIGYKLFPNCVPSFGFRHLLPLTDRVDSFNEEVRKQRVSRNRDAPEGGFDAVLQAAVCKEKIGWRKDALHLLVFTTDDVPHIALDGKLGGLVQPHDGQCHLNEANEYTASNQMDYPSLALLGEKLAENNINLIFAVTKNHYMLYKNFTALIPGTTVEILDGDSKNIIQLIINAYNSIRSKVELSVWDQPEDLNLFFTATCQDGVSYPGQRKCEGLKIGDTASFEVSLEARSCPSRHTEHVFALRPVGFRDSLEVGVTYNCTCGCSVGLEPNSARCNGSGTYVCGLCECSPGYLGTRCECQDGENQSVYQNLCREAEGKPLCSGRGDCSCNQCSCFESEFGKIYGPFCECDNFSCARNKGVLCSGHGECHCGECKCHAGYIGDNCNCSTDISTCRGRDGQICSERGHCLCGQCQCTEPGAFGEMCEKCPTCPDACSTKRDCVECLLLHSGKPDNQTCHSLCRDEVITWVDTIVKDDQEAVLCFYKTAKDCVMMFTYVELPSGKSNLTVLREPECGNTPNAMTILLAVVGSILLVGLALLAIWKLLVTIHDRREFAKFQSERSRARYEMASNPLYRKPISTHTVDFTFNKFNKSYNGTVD

The species named for the next assay is Canis familiaris. The assay is described as follows: Effect of compound on template bleeding time in dogs. Type of assay: functional, Canis lupus familiaris.

Integrin alpha-IIb/beta-3, sequence (P05106 27-788 limits assumed): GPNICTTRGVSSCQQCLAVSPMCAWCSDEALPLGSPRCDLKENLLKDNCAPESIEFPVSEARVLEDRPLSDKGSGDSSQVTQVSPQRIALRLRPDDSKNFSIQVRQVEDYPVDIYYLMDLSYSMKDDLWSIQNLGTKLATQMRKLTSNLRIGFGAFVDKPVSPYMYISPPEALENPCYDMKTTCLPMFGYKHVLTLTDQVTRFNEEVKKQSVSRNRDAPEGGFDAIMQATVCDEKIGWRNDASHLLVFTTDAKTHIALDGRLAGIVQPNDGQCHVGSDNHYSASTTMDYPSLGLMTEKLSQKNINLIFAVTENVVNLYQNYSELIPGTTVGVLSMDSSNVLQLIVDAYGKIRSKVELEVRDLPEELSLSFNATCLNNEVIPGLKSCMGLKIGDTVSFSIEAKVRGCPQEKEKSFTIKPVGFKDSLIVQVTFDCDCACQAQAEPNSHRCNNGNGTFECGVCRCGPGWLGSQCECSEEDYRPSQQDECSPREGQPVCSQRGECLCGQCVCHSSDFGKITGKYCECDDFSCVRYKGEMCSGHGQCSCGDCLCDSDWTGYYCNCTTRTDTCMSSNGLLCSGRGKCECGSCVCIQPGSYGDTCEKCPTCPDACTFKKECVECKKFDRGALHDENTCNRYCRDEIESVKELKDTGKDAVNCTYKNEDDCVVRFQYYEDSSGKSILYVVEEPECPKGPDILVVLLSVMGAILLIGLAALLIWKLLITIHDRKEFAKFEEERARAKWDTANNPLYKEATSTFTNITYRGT
Integrin alpha-IIb/beta-3, sequence (P08514 32-887 limits assumed): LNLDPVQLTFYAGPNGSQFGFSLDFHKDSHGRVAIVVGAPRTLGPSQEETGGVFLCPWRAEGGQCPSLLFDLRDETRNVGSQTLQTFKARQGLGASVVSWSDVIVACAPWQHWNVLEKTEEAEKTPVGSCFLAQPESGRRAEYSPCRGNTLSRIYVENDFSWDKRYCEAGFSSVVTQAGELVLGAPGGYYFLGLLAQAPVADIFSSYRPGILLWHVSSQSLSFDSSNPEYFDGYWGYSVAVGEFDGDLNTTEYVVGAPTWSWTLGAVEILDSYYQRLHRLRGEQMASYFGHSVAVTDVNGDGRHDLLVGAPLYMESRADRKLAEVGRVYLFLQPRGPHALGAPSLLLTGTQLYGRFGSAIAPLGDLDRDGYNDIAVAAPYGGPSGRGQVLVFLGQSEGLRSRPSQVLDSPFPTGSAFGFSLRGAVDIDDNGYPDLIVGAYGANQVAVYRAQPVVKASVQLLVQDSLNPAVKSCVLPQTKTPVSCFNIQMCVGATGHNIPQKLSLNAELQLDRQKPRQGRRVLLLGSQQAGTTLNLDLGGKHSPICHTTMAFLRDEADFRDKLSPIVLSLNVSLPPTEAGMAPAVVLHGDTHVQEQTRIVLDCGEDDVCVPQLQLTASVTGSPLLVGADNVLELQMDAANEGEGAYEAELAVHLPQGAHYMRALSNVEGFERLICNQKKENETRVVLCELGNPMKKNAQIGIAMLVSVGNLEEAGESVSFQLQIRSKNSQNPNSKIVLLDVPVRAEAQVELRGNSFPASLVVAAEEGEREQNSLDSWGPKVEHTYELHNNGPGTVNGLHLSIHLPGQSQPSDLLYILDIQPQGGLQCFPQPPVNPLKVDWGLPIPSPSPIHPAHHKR
Integrin alpha-IIb/beta-3, sequence (P08514 891-1039 limits assumed): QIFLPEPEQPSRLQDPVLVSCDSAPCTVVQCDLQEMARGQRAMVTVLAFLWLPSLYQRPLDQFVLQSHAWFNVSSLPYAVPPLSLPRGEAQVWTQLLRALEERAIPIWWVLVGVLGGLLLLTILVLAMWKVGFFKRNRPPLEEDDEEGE

Regarding `CCOc1ccc(C[C@@H]2NC(=O)[C@H](CC(=O)O)NC(=O)CNC(=O)[C@H](CCCN=C(N)N)NC(=O)[C@@H]3CCCN3C(=O)[C@H](CC(N)=O)NC(=O)[C@@H](NC(C)=O)CSSC[C@@H](C(N)=O)NC(=O)[C@H](CCCN=C(N)N)NC2=O)cc1`, the IC50 (usually the concentration that inhibits the measured activity by half) came to 0.22 µM in the assay filed under Homo sapiens, 10 µM at Integrin alpha-5/beta-1, 0.004 µM in assay [1] and 8.4 µM at Integrin alpha-V/beta-5.

As to `COc1ccc(C[C@@H]2NC(=O)[C@H](CC(=O)O)NC(=O)CNC(=O)[C@H](CCCNC(=N)N)NC(=O)[C@@H]3CCCN3C(=O)[C@H](CC(N)=O)NC(=O)[C@@H](NC(C)=O)CSSC[C@@H](C(N)=O)NC(=O)[C@H](C)NC2=O)cc1`, the Bleeding time in the assay listed under Canis familiaris is above 30 min.

Turning to `COc1ccc(C[C@@H]2NC(=O)[C@H](CC(=O)O)NC(=O)CNC(=O)[C@H](CCCNC(=N)N)NC(=O)[C@@H]3CCCN3C(=O)[C@H](CC(N)=O)NC(=O)[C@@H](NC(C)=O)CSSC[C@@H](C(N)=O)NC(=O)[C@H](CCC(=O)O)NC2=O)cc1`, the Bleeding time in the assay filed under Canis familiaris is above 30 min.

The molecule `COc1ccc(C[C@@H]2NC(=O)[C@H](CC(=O)O)NC(=O)CNC(=O)[C@H](CCCN=C(N)N)NC(=O)[C@@H]3CCCN3C(=O)[C@H](CC(N)=O)NC(=O)[C@@H](NC(C)=O)CSSC[C@@H](C(N)=O)NC(=O)[C@H](CCCN=C(N)N)NC2=O)cc1` came in with a Bleeding time in the assay filed under Canis familiaris of 3 min.

The molecule `COc1ccc(C[C@@H]2NC(=O)[C@H](CC(=O)O)NC(=O)CNC(=O)[C@H](CCCNC(=N)N)NC(=O)[C@@H]3CCCN3C(=O)[C@H](CC(N)=O)NC(=O)[C@@H](NC(C)=O)CSSC[C@@H](C(N)=O)NC(=O)[C@H](CC(C)C)NC2=O)cc1` yielded a Bleeding time in the assay filed under Canis familiaris of 21 min.

As to `CC[C@H](C)[C@@H]1NC(=O)[C@@H](NC(C)=O)CSSC[C@@H](C(N)=O)NC(=O)[C@H](CCCN=C(N)N)NC(=O)[C@H](Cc2ccc([N+](=O)[O-])cc2)NC(=O)[C@H](CC(=O)O)NC(=O)CNC(=O)[C@H](CCCN=C(N)N)NC(=O)[C@@H]2CCCN2C1=O`, the IC50 in the assay filed under Homo sapiens was 0.21 µM; on Integrin alpha-5/beta-1, 1.2 µM; in assay [1], 0.43 µM; on Integrin alpha-V/beta-5 it was 4.3 µM.

`COc1ccc(C[C@@H]2NC(=O)[C@H](CC(=O)O)NC(=O)CNC(=O)[C@H](CCCCN)NC(=O)[C@@H]3CCCN3C(=O)[C@H](CC(N)=O)NC(=O)[C@@H](NC(C)=O)CSSC[C@@H](C(N)=O)NC(=O)[C@H](CCCN=C(N)N)NC2=O)cc1`: in the assay listed under Canis familiaris, the Bleeding time was found to be 3.5 min.

On to `CC[C@H](C)[C@@H]1NC(=O)[C@@H](NC(C)=O)CSSC[C@@H](C(N)=O)NC(=O)[C@H](CCCN=C(N)N)NC(=O)[C@H](Cc2ccccc2)NC(=O)[C@H](CC(=O)O)NC(=O)CNC(=O)[C@H](CCCN=C(N)N)NC(=O)[C@@H]2CCCN2C1=O` (Ac-CIPRGDFRC-NH2; disulfide 1-9), for which the half-inhibitory concentration (IC50) in the assay filed under Homo sapiens was determined as 0.45 µM; on Integrin alpha-5/beta-1 it was 2.1 µM; in assay [1], 0.014 µM; at Integrin alpha-V/beta-5, 10 µM.

Regarding `CC[C@H](C)[C@@H]1NC(=O)[C@@H](NC(C)=O)CSSC[C@@H](C(N)=O)NC(=O)[C@H](CCCNC(=N)N)NC(=O)[C@H](Cc2ccc(O)cc2)NC(=O)[C@H](CC(=O)O)NC(=O)CNC(=O)[C@H](CCCNC(=N)N)NC(=O)[C@@H]2CCCN2C1=O` (Ac-CIPRGDYRC-NH2; disulfide 1-9), the IC50 is 4.5 µM on Integrin alpha-5/beta-1, 0.003 µM in assay [1] and above 10 µM on Integrin alpha-V/beta-5.
